Source: ChEMBL document CHEMBL3244370, “Synthesis, metabolism, and antitumor activity of deuterated analogues of 1-(2-chloroethyl)-3-cyclohexyl-1-nitrosourea” (J Med Chem, 1978)

Columns and labels:
W256 [1] = experiment: Antitumor activity against 0.25 ug/ml compound treated rat Walker 256 cells allografted in rat assessed as increase of host survival time cells incubated for 2 hrs with NADPH prior to animal injection; assay type: functional
[2] = Antitumor activity against mouse TLX5 cells allografted in mouse assessed as increase in host survival time at 10 mg/kg relative to control; assay type: functional, TLX-5
Liver microsome [3] = experiment: Drug metabolism in Wistar rat liver microsomes assessed as recovered total OH-CCNU derivatives level at 2.8 mg after 10 mins by HPLC analysis; assay type: ADME; conditions: in vitro
Method in brief: (§1)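 Microsomes from phenobarbital-pretreated male Wistar rat liver (protein 2.1 mg/mL) in 0.1 M phosphate pH 7.4 with NADP, glucose 6-phosphate, MgCl₂ and G6PDH. Incubated under O₂ at 37 °C for 10 min; 2.8 mg (12 μmol) substrate in 20 mL total. Hexane extraction, then silica HPLC quantification of residual CCNU and OH-CCNU isomers.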

[4] = Drug metabolism in Wistar rat liver microsomes at 50 ug/ml after 2.5 mins; assay type: ADME; conditions: read-out: Drug metabolism
Method in brief: (§2)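 Equimolar CCNU and CCNU-d10, each 50 μg/mL (0.21 mM), co-incubated at 37 °C under O₂ with phenobarbital-induced male Wistar rat liver microsomes plus NADPH-generating system in 0.1 M phosphate pH 7.4. Duplicate 1 mL samples taken at intervals into hexane containing CCNU-d4 internal standard. Residual drug measured by 12 eV mass spectrometry. Heat-inactivated microsomes used as control.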

[5] = Antitumor activity against mouse TLX5 cells allografted in mouse assessed as increase in host survival time at 5 mg/kg relative to control; assay type: functional, TLX-5
W256 [6] = experiment: Antitumor activity against 0.25 ug/ml compound treated rat Walker 256 cells allografted in rat assessed as increase of host survival time cells incubated for 2 hrs with rat liver microsomes and NADPH prior to animal injection; assay type: functional
W256 [7] = experiment: Antitumor activity against 4 ug/ml compound treated rat Walker 256 cells allografted in rat assessed as increase of host survival time cells incubated for 2 hrs with rat liver microsomes and NADPH prior to animal injection; assay type: functional
[8] = Antitumor activity against mouse TLX5 cells allografted in mouse assessed as increase in host survival time at 160 mg/kg relative to control; assay type: functional, TLX-5
[9] = Drug metabolism in Wistar rat liver microsomes at 50 ug/ml after 10 mins; assay type: ADME; conditions: read-out: Drug metabolism; method in brief: as §2
[10] = Drug metabolism in Wistar rat liver microsomes at 50 ug/ml after 20 mins; assay type: ADME; conditions: read-out: Drug metabolism; method in brief: as §2
W256 [11] = experiment: Antitumor activity against 1 ug/ml compound treated rat Walker 256 cells allografted in rat assessed as increase of host survival time cells incubated for 2 hrs with NADPH prior to animal injection; assay type: functional
W256 [12] = experiment: Antitumor activity against 4 ug/ml compound treated rat Walker 256 cells allografted in rat assessed as increase of host survival time cells incubated for 2 hrs with NADPH prior to animal injection; assay type: functional
[13] = Antitumor activity against mouse TLX5 cells allografted in mouse assessed as increase in host survival time at 80 mg/kg relative to control; assay type: functional, TLX-5
[14] = Antitumor activity against mouse TLX5 cells allografted in mouse assessed as increase in host survival time at 20 mg/kg relative to control; assay type: functional, TLX-5
W256 [15] = experiment: Antitumor activity against 1 ug/ml compound treated rat Walker 256 cells allografted in rat assessed as increase of host survival time cells incubated for 2 hrs with rat liver microsomes and NADPH prior to animal injection; assay type: functional
W256 [16] = experiment: Antitumor activity against 0.5 ug/ml compound treated rat Walker 256 cells allografted in rat assessed as increase of host survival time cells incubated for 2 hrs with NADPH prior to animal injection; assay type: functional
[17] = Antitumor activity against mouse TLX5 cells allografted in mouse assessed as increase in host survival time at 40 mg/kg relative to control; assay type: functional, TLX-5
W256 [18] = experiment: Antitumor activity against 0.5 ug/ml compound treated rat Walker 256 cells allografted in rat assessed as increase of host survival time cells incubated for 2 hrs with rat liver microsomes and NADPH prior to animal injection; assay type: functional
[19] = Drug metabolism in Wistar rat liver microsomes at 50 ug/ml after 5 mins; assay type: ADME; conditions: read-out: Drug metabolism; method in brief: as §2
Liver microsome [20] = experiment: Retention time in Wistar rat liver microsomes at 50 ug/ml after 10 mins by HPLC analysis; assay type: ADME
Method in brief: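 Liver microsomes from phenobarbital-pretreated male Wistar rats (protein 2.1 mg/mL), with an NADPH-generating system (NADP, glucose 6-phosphate, MgCl2, G6P dehydrogenase) in 0.1 M phosphate pH 7.4. Incubated under oxygen at 37 °C for 10 min, then extracted with hexane. OH-CCNU isomers resolved by analytical HPLC using n-heptane–dichloromethane–propan-2-ol (960:63:35) at 1.9 mL/min; elution times recorded.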

Liver microsome [21] = experiment: Drug metabolism in Wistar rat liver microsomes assessed as recovered CCNU level at 2.8 mg after 10 mins by HPLC analysis; assay type: ADME; conditions: in vitro; method in brief: as §1

SMILES | Activity [2] | Drug metabolism (Liver microsome [3]) | Activity [5] | Activity [8] | Activity [13] | Activity [14] | Activity [17] | Retention_time (Liver microsome [20]) | Drug metabolism (Liver microsome [21]) | further results
O=NN(CCCl)C(=O)NC1CCCCC1 [LOMUSTINE] | 54% | 1230 µg | 1% | -31.4% | -23.3% | 69.6% | 76.8% | – | – | Activity (W256 [1]): 9%; metabolised at 2.5 min, 50 ug/ml [4]: 26.8%; Activity (W256 [6]): 21%; Survival (W256 [7]): 30 days; metabolised at 10 min, 50 ug/ml [9]: 72.5%; metabolised at 20 min, 50 ug/ml [10]: 91.8%; Activity (W256 [11]): 64%; Survival (W256 [12]): 30 days; Activity (W256 [15]): 145%; Activity (W256 [16]): 60%; Activity (W256 [18]): 106%; metabolised at 5 min, 50 ug/ml [19]: 47.9%
O=NN(CCCl)C(=O)N[C@H]1CCC[C@@H](O)C1 | – | – | – | – | – | – | – | – | – | Retention time (Liver microsome [20]): 7.8 min
O=NN(CCCl)C(=O)N[C@H]1CCCC[C@@H]1O | – | – | – | – | – | – | – | 3.8 min | – | –
O=NN(CCCl)C(=O)N[C@H]1CCCC[C@H]1O | – | – | – | – | – | – | – | 2.8 min | – | –
[2H]C1([2H])CC(NC(=O)N(CCCl)N=O)CC([2H])([2H])C1([2H])[2H] | 38.1% | 994 µg | 38.1% | -32% | -7.3% | 95.8% | 81.4% | – | 538 µg | –
O=NN(CCCl)C(=O)N[C@H]1CCC[C@H](O)C1 | – | – | – | – | – | – | – | – | – | Retention time (Liver microsome [20]): 7.1 min
[2H]C1([2H])C(NC(=O)N(CCCl)N=O)C([2H])([2H])C([2H])([2H])C([2H])([2H])C1([2H])[2H] | 20% | 911 µg | – | -28% | -22% | 42% | 217% | – | 498 µg | metabolised at 2.5 min, 50 ug/ml [4]: 16.1%; metabolised at 10 min, 50 ug/ml [9]: 69.5%; metabolised at 20 min, 50 ug/ml [10]: 91.9%; metabolised at 5 min, 50 ug/ml [19]: 38.3%
O=NN(CCCl)C(=O)N[C@H]1CC[C@@H](O)CC1 | – | – | – | – | – | – | – | 9.6 min | – | –
O=NN(CCCl)C(=O)N[C@H]1CC[C@H](O)CC1 | – | – | – | – | – | – | – | 16.9 min | – | –
[2H]C1([2H])CCCC([2H])([2H])C1NC(=O)N(CCCl)N=O | 63.6% | 1089 µg | -5.1% | -21.3% | -9.1% | 79.7% | 178.7% | – | 272 µg | –
